Test results: ChEMBL document CHEMBL5038583, “Highly Potent and Selective Butyrylcholinesterase Inhibitors for Cognitive Improvement and Neuroprotection” (J Med Chem, 2021)
The source made the active and inactive calls. No cut-off for these calls is given here.

What was measured:
SH-SY5Y [1] = experiment: Neuroprotective activity against glutamate-induced cytotoxicity in human SH-SY5Y cells at 10 uM pretreated for 2 hrs followed by glutamate stimulation and measured after 24 hrs by MTT assay; assay type: functional, cell-based; details: time 26.0 hrs
Outline: (§1)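 SH-SY5Y cells seeded at 5000 per well and grown 24 h. Pretreated 2 h with compound (2.5 or 10 μM, diluted in DMEM from 10⁻¹ M DMSO stock), then H₂O₂ 200 μM, glutamate 20 mM or aggregated Aβ1-42 15 μM for 24 h. MTT added for 4 h, formazan dissolved in DMSO, absorbance read at 492 nm. Viability relative to untreated control; mean ± SEM, n = 3.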

[2] = AUC (0 to t) in overnight fasted Sprague-Dawley rat at 10 mg/kg, iv measured upto 1440 mins by LC/MS/MS analysis; assay type: ADME, organism-based; design: route intravenous, dose 10 mg/kg, time <=1440; details: in vivo, 24 h
Outline: (§2)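 Male SD rats (180−220 g), n = 8 per route, fasted overnight with water available. Single 10 mg/kg dose p.o. or i.v. in DMSO/PEG400/saline (10:80:10). Retro-orbital blood taken into heparinized tubes at 1–1440 min. Plasma precipitated with methanol containing theophylline internal standard, then LC/MS/MS against a blank-plasma standard curve. Parameters from noncompartmental extravascular analysis; mean ± SD.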

[3] = Ratio of drug concentration in brain to plasma of ICR mouse at 10 mg/kg, po measured after 4 hrs; assay type: ADME, organism-based
Outline: (§3)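 ICR mice given 10 mg/kg orally in 5% DMSO/40% PEG400/55% saline (1 mg/mL). Blood (retro-orbital) and brain collected at 30, 60, 120 and 240 min. Brain homogenized in 2 volumes PBS, extracted with ethyl acetate, dried and reconstituted in mobile phase. Plasma processed as in the rat study; LC/MS/MS. Brain/plasma ratios from exposures, AUC(B) vs AUC(P).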

[4] = AUC (0 to infinity) in overnight fasted Sprague-Dawley rat at 10 mg/kg, po measured upto 1440 mins by LC/MS/MS analysis; assay type: ADME, organism-based; design: route oral, dose 10 mg/kg, time <=1440; details: in vivo; outline: as §2
[5] = Metabolic stability in human liver microsomes assessed as half life at 1 uM measured upto 45 mins in presence of NADPH by LC/MS/MS analysis; assay type: ADME, Microsome
Outline: (§4)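 Human liver microsomes 0.5 mg/mL, compound 1 μM final, NADPH 2 mM, at 37 °C. Reactions stopped at 0, 5, 15, 30 and 45 min with acetonitrile containing imipramine internal standard. LC/MS/MS quantitation relative to 0 min; initial rates used for t1/2 and intrinsic clearance; ketanserin as assay control. Mean of two independent experiments.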

[6] = Hepatotoxicity in ICR mouse assessed as change in alanine aminotransferase activity at 1 g/kg, ig administered daily for 14 days measured upto 36 hrs post-administration; assay type: toxicity; details: in vivo, po, 1000 mg/kg, 336 h, time 14 day
Outline: (§5)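 Heparinized serum from ICR mice taken at 8, 22 and 36 h after oral compound or saline control; AST and ALT activities measured.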

PC-12 = experiment: Cytotoxicity against rat PC-12 cells assessed as reduction in cell viability incubated for 24 hrs by MTT assay; assay type: functional, cell-based; details: PC-12, 24 h
Outline: (§6)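 Cells seeded at 1 × 10⁴/well in DMEM with 10% FBS and left overnight, then given compound (DMSO stock diluted in DMEM) for 24 h at 37 °C. MTT added for 4 h, formazan dissolved in DMSO, absorbance read at 492 nm. Viability taken as OD treated/OD DMEM × 100%; IC50 from three independent experiments, mean SD.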

BV-2 [7] = experiment: Cytotoxicity against mouse BV-2 cells assessed as survival rate at 100 uM incubated for 24 hrs by MTT assay; assay type: functional; outline: as §6
Cholinesterase = Cholinesterase (Equus caballus, UniProt P81908); experiment: Inhibition of equine serum BChE using butyrylthiocholine iodide as substrate preincubated for 5 mins followed by substrate addition and measured after 2 mins by DTNB-reagent based Ellman's method
[8] = Metabolic stability in human liver microsomes assessed as intrinsic clearance at 1 uM measured upto 45 mins in presence of NADPH by LC/MS/MS analysis; assay type: ADME, Microsome; details: read-out: CLH; outline: as §4
[9] = Cmax in ICR mouse plasma at 10 mg/kg, po measured upto 240 mins; assay type: ADME, organism-based; design: route oral, dose 10 mg/kg, time <=240; outline: as §3
[10] = Half life in overnight fasted Sprague-Dawley rat at 10 mg/kg, po measured upto 1440 mins by LC/MS/MS analysis; assay type: ADME, organism-based; details: in vivo; outline: as §2
Mus musculus [11] = experiment: Anti-alzheimer activity in scopolamine-induced ICR mouse model of cognitive impairment assessed as simplification of trajectories at 30 mg/kg, ig administered for 10 consecutive days by Morris water maze test; assay type: functional, organism-based
Outline: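 Male ICR mice (8−10 weeks, 18−20 g), n = 8 per group. Compound at 15 or 30 mg/kg intragastric in DMSO/saline (10:90), given 30 min before scopolamine 3 mg/kg i.p., for 10 consecutive days; tacrine 15 mg/kg as reference. Morris water maze: 5 days of training, probe trial on day 6 with platform removed. Escape latency and trajectory recorded; mean ± SD.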

[12] = AUC (0 to t) in ICR mouse plasma at 10 mg/kg, po measured upto 240 mins; assay type: ADME, organism-based; design: route oral, dose 10 mg/kg, time <=240; outline: as §3
Mus musculus [13] = experiment: Anti-alzheimer activity in amyloid beta(1 to 42)-induced ICR mouse model of cognitive impairment assessed as reduction in escape latency time at 15 mg/kg, ig administered at days 2 to 14 by Morris water maze test; assay type: functional
Outline: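 Mouse model by icv oligomerized Aβ1-42 (10 μg/mouse, aggregated 24 h at 37 °C in saline) on day 1; 15 mg/kg ig on days 2−14, n = 8. Morris water maze training on days 9−13, probe trial day 14, escape latency and track recorded. Mean SD.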

SH-SY5Y [14] = experiment: Cytotoxicity against human SH-SY5Y cells assessed as survival rate at 100 uM incubated for 24 hrs by MTT assay; assay type: functional; outline: as §6
[15] = Ratio of drug concentration in brain to plasma of ICR mouse at 10 mg/kg, po measured after 2 hrs; assay type: ADME, organism-based; outline: as §3
SH-SY5Y [16] = experiment: Neuroprotective activity against amyloid beta (1 to 42)-induced cytotoxicity in human SH-SY5Y cells at 2.5 uM pretreated for 2 hrs followed by amyloid beta (1 to 42) stimulation and measured after 24 hrs by MTT assay; assay type: functional, cell-based; details: time 26.0 hrs; outline: as §1
[17] = Cmax in overnight fasted Sprague-Dawley rat at 10 mg/kg, po measured upto 1440 mins by LC/MS/MS analysis; assay type: ADME, organism-based; design: route oral, dose 10 mg/kg, time <=1440; details: in vivo; outline: as §2
[18] = Hepatotoxicity in ICR mouse assessed as change in aspartate aminotransferase activity at 1 g/kg, ig administered daily for 14 days measured upto 36 hrs post-administration; assay type: toxicity; details: in vivo, po, 1000 mg/kg, 336 h, time 14 day; outline: as §5
SH-SY5Y [19] = experiment: Neuroprotective activity against H2O2-induced cytotoxicity in human SH-SY5Y cells pretreated for 2 hrs followed by H2O2 stimulation and measured after 24 hrs by MTT assay; assay type: functional, cell-based; details: dose 2.5-10 µM, time 26.0 hrs; outline: as §1
BV-2 [20] = experiment: Anti-inflammatory activity against mouse BV-2 cells assessed as blocked of LPS-induced increased ROS production by measuring green fluorescence preincubated for 1 hr by DCFH-DA staining based fluorescence microscopy; assay type: functional, cell-based
Outline: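 BV2 cells seeded at 1 × 10⁴ per well and grown 24 h at 37 °C. Compounds at various concentrations for 1 h, then LPS 2.5 μg/mL for 24 h. Washed in PBS, loaded with DCFH-DA 5 μM (final) for 30 min, washed three times. Intracellular ROS taken as green fluorescence intensity by inverted fluorescence microscopy, exposure fixed at 10.2 ms.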

Sequence of Cholinesterase (P81908 whole entry): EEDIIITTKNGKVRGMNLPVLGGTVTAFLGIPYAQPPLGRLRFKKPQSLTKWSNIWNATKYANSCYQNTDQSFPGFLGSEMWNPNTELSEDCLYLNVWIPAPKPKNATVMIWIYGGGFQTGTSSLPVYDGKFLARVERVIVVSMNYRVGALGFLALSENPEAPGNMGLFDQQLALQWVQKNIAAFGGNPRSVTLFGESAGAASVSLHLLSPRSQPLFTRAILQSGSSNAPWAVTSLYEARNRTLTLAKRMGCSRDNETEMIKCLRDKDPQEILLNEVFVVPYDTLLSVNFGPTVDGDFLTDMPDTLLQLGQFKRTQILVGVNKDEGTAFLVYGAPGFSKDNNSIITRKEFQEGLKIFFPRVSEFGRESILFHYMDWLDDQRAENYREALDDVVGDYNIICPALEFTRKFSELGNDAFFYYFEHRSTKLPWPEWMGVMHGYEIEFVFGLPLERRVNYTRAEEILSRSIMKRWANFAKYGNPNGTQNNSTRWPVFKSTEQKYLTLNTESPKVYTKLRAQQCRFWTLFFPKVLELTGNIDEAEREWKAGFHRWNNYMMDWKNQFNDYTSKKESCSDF

## Nc1nonc1-c1nc2ccccc2n1CC(=O)Nc1cnc2ccccc2c1
SH-SY5Y [1]
  Activity: Active
[2]
  AUCt: 859.64 ng·h/mL
[3]
  Kp at 4 h: 1.54
[4]
  AUC(0-inf): 662 ng·h/mL
[5]
  half-life at 1 µM: 2.65 h
[6]
  Activity: Non-Toxic
PC-12
  IC50: 33.5 µM
BV-2 [7]
  Activity: 69.72%
Cholinesterase
  IC50: 0.02 µM
[8]
  CLint scaled at 1 µM: 10.9 mL/min/kg
[9]
  Cmax: 49.9 ng/mL
[10]
  half-life: 5.47 h
Mus musculus [11]
  Activity: Active
[12]
  AUC(0-t) at 4 h: 94.7 ng·h/mL
Mus musculus [13]
  Time: 13.83 s
SH-SY5Y [14]
  Activity: 62.19%
[15]
  Kp at 2 h: 2.43
SH-SY5Y [16]
  Activity: Active
[17]
  Cmax: 44.7 ng/mL
[18]
  Activity: Non-Toxic
SH-SY5Y [19]
  Activity: Dose-Dependent Effect
BV-2 [20]
  Activity: Active
